The results in this text go back to ChEMBL document CHEMBL1124279, “N,N-Dialkylated monophenolic trans-2-phenylcyclopropylamines: novel central 5-hydroxytryptamine receptor agonists” (J Med Chem, 1988).

The target of assay [1] is T1, Serotonin (5-HT) receptor (Rattus norvegicus) (UniProt P35563+P35365+P32305+P31388+Q9JJ16+P28564+P30994+Q62758+P08909+P14842+P30940+P35364+P19327+P28565). In words: Evaluated for receptor mediated feedback inhibition of 5-HTP formation in hemisphere of rat brain when administered subcutaneously. The assay is classed as functional. The essentials: (§1)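 Reserpinized male Sprague-Dawley rats (200–300 g), compounds in saline (occasionally a few drops of glacial acetic acid and/or warming), near-neutral pH, given sc at 5 or 10 mL/kg. Reserpine was in acetic acid/5.5% glucose. 5-HTP formation was measured in the brain part. The ED50 is the dose giving a half-maximal decrease, from dose-response curves of four to six doses (n = 3-4).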

The target in assay [2] is T1, Serotonin (5-HT) receptor (Rattus norvegicus). In words: Evaluated for receptor mediated feedback inhibition of 5-HTP formation in limbic tissue of rat brain when administered subcutaneously. The assay is classed as functional, tissue-based. The note with it: Limbic system. The method in brief:
as §1

The target is the same in assay [3]. In words: Evaluated for receptor mediated feedback inhibition of 5-HTP formation in striatum tissue of rat brain when administered subcutaneously. The assay is classed as functional, tissue-based. The method in brief:
as §1

As for `CCCN(CCC)C1CC1c1ccccc1O` (stereo in doubt; 8), the ED50 in assay [1] was 0.36 µmol/kg; in assay [2], 0.41 µmol/kg; in assay [3] it was 0.36 µmol/kg.

For `CCN(CC)C1CC1c1ccccc1O` (stereo not given), the ED50 in assay [1] was determined as 0.8 µmol/kg; in assay [2] it was 0.82 µmol/kg; in assay [3] it was 1.2 µmol/kg.

For the compound `CCCCN(CCCC)C1CC1c1ccccc1O` (stereo not given), the ED50 in assay [1], in assay [2] and in assay [3] was more than 50 µmol/kg in each case.

In the case of `CCN(CC)C1CC1c1cccc(O)c1` (stereo not given), the ED50 in assay [1] is 0.4 µmol/kg; in assay [2] it was 0.34 µmol/kg; in assay [3] it was 0.32 µmol/kg.

As for `CCCCN(CCCC)C1CC1c1cccc(O)c1` (stereo not given), the ED50 in assay [1], in assay [2] and in assay [3] was more than 50 µmol/kg throughout.

Regarding `CN(C)C1CC1c1cccc(O)c1` (stereo not given), the ED50 in assay [1] turned out to be 25.1 µmol/kg; in assay [2] it was 10.8 µmol/kg; in assay [3], 8.59 µmol/kg.

Take `CCCN(CCC)C1CC1c1cccc(O)c1` (single isomer, unassigned; (-)): the ED50 was 0.35 µmol/kg in assay [1], 0.34 µmol/kg in assay [2] and 0.28 µmol/kg in assay [3].

`CCCN(CCC)C1CC1c1ccc(O)cc1` (stereo not given): the ED50 in assay [1], in assay [2] and in assay [3] was more than 50 µmol/kg throughout.

Regarding `CCCN(CCC)C1CC1c1cccc(O)c1` (stereo in doubt; (+)-18), the ED50 in assay [1], in assay [2] and in assay [3] was more than 50 µmol/kg throughout.

In the case of `CN(C)C1CC1c1ccccc1O` (stereo not given), the values for the ED50 in assay [1], in assay [2] and in assay [3] were 9.31 µmol/kg, 6.2 µmol/kg and 3.45 µmol/kg, respectively.

As to `CCCN(CCC)C1CC1c1ccccc1OC` (stereo not given), the ED50 came to 0.72 µmol/kg in assay [1] and 0.93 µmol/kg in assay [2].

As to `CCCN(CCC)C1CC1c1ccccc1O` (single isomer, unassigned; (+)), the ED50 in assay [1] was more than 50 µmol/kg; in assay [2], more than 50 µmol/kg; in assay [3], 14.5 µmol/kg.

`CCCN(CCC)C1CC1c1cccc(O)c1` (stereo in doubt; 18): the ED50 is 0.58 µmol/kg in assay [1], 0.66 µmol/kg in assay [2] and 0.47 µmol/kg in assay [3].

`CCCN(CCC)C1CC1c1ccc(O)c(O)c1` (stereo not given): the ED50 in assay [1], in assay [2] and in assay [3] was more than 50 µmol/kg each time.

`CCCN(CCC)C1CC1c1ccccc1O` (single isomer, unassigned; (-)): the ED50 in assay [1] was 0.38 µmol/kg; in assay [2], 0.28 µmol/kg; in assay [3] it was 0.26 µmol/kg.

Consider `CCCN(CCC)C1CC1c1cccc(OC)c1` (stereo not given), for which the ED50 in assay [1] came to 1.43 µmol/kg; in assay [2], 2.06 µmol/kg; in assay [3], 1.17 µmol/kg.

Consider `CCCN(CCC)[C@@H]1CCc2cccc(O)c2C1`, for which the ED50 came out at 0.077 µmol/kg in assay [1], 0.061 µmol/kg in assay [2] and 0.065 µmol/kg in assay [3].
